Source: article PMC7086808 (Archives of Virology, 2009)

What was measured:
[1] = system: Coxsackie virus B5 (CVB5); assay: MTT/CPE antiviral assay, compound treatment before virus infection; assay type: cell-based
Procedure, shortened: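 HEp-2 cells pretreated with twofold serial dilutions in MEM for 24 h at 37°C, 5% CO2. Compound then removed and cells washed twice with PBS before challenge with 100 TCID50/0.1 ml CVB5 for 1 h. After two more washes, cells kept in test medium until CPE appeared; scored microscopically and by MTT. IC50 and TI (CC50/IC50); mean ± SD of three experiments.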

[2] = system: Coxsackie virus B5 (CVB5); assay: MTT/CPE antiviral assay, compound treatment after virus infection; assay type: cell-based; conditions: for IC50: Enterovirus B
Procedure, shortened: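 Confluent HEp-2 monolayers infected with CVB5 at 100 TCID50/0.1 ml for 1 h, washed with PBS, then overlaid with twofold serial dilutions in 2% serum test medium, dosed daily. CPE scored by light microscopy and quantified by MTT (OD 540/690 nm). IC50 derived, TI = CC50/IC50; mean ± SD from three independent experiments.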

[3] = system: Coxsackie virus B5 (CVB5); assay: Virucidal assay; assay type: cell-based; conditions: Enterovirus B, B5|CVB5, HEp-2, 1 h
Procedure, shortened: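 CVB5 suspension mixed with twofold serial dilutions (0.5 to 20 μg/ml) for 1 h at 37°C, then added to confluent HEp-2 cells for 1 h. Inoculum removed, cells rinsed with PBS and incubated in test medium. CPE scored by microscopy and MTT; IC50 derived as mean ± SD of three independent experiments.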

[4] = MTT cytotoxicity assay; assay type: cell-based; conditions: human, HEp-2 cells (uninfected)
Procedure, shortened: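 HEp-2 cells seeded at 2 × 10⁴/well and grown to subconfluence, then given serial twofold dilutions in test medium with 2% serum; four uninfected wells per dilution; compound re-added daily; controls had 0.05% DMSO. Read-out: MTT (5 mg/ml in PBS, 4 h), formazan dissolved in DMSO, OD at 540/690 nm. Expressed as % of untreated; CC50 derived; dilutions in triplicate.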

[5] = system: CVB5 RNA; assay: Semi-quantitative detection of viral RNA by RT-PCR; assay type: cell-based, Coxsackie virus B5; conditions: cells treated after infection with 0.3-40 μg/ml
[6] = system: Coxsackie virus B5 (CVB5); assay: Coxsackie virus B5 infection in mice; assay type: in vivo, BALB/c mice; conditions: for mean virus yield of hearts: plaque assay
[7] = Storage stability of compound preparations; assay type: physicochemical; conditions: DMSO/test medium preparations; freezing and short-term storage (1 month at 4°C)
[8] = system: mice; conditions: single-dose oral administration; cited from earlier work
[9] = system: rats; conditions: single-dose oral administration; cited from earlier work
[10] = system: guinea pigs; conditions: single-dose oral administration; cited from earlier work
[11] = system: animals; conditions: cited from earlier work
[12] = cited from earlier work

CCOC(=O)c1c(CSc2ccccc2)n(C)c2cc(Br)c(O)c(CN(C)C)c12.Cl.O [Arbidol, ethyl-6-bromo-4-[(dimethylamino)-methyl]-5-hydroxy-1-methyl-2-[(phenylthio)methyl]-indole-3-carboxylate hydrochloride monohydrate]
IC50 ([1]; Enterovirus B, B5|CVB5, HEp-2): 30.3 ± 1.6 µg/mL
TI (CC50/IC50) ([1]; drug added before infection, HEp-2 cells): 2.7
IC50 ([2]; B5|CVB5, HEp-2): 6.62 ± 1.1 µg/mL
IC50 ([2]; B5|CVB5, read-out: 50% inhibitory concentration (IC50), CPE of CVB5): 2.66 to 6.62 µg/mL
TI (CC50/IC50) ([2]; drug added after infection, HEp-2 cells): 12.45
IC50 [3]: 2.66 ± 0.4 µg/mL
CC50 [4]: 82.1 µg/mL
ratio of CVB5 RNA to β-actin (RT-PCR) [5]: decreased with increasing dose
lung index vs viral control group ([6]; 25 mg/kg body weight/day p.o.): significantly lower
mean virus yield of hearts ([6]; 25 mg/kg body weight/day p.o. for 6 days): 10^3 viral plaques/heart
survival by day 30 ([6]; 25 mg/kg body weight/day p.o., eight mice per group): half of them had survived
clinical observations during the 30-day period ([6]; 50 mg/kg body weight/day p.o.): did not show abnormalities
lung index vs normal group ([6]; 50 mg/kg body weight/day p.o.): no significant difference
lung index vs viral control group ([6]; 50 mg/kg body weight/day p.o.): significantly lower
mean virus yield of hearts ([6]; 50 mg/kg body weight/day p.o. for 6 days): 10^2 viral plaques/heart
survival rate ([6]; 50 mg/kg body weight/day p.o. once a day for 6 days): significantly enhanced
body weight ([6]; 50 mg/kg body weight/day p.o., 30-day period): slight weight loss
efficacy of preparations upon storage [7]: did not appear to change
LD50 (50% lethal dose) [8]: 687 mg/kg
LD50 (50% lethal dose) [9]: 3,000 mg/kg
LD50 (50% lethal dose) [10]: 4,000 mg/kg
pathologic changes on long-term intake ([11]; animals, clinical, hematological, biochemical, pathological data): did not show pathologic changes
mutagenic or teratogenic activity ([11]; at therapeutic doses): no mutagenic or teratogenic activity
half-life in cultured cells [12]: about 18 h
